Compound activity: PubChem BioAssay, Sanford-Burnham Center for Chemical Genomics
An excerpt weighted towards active compounds, which were near 1.7% of everything screened.
SUMO1-SIM PPI: modulators of SUMO1 protein-protein interactions, primary screen, biochemical, uHTS | AID 602429, 2012 | SUMO1 binding to a labelled peptide, TR-FRET, 1 h | inhibition, % at 20 µM | actives 0.33% (n = 360,000) | Small ubiquitin-related modifier 1 (Homo sapiens), P63165; in the data active means inhibition above about 37%
DNMT1 block: human DNMT1 methyltransferase inhibitors, primary screen, biochemical, molecular beacon, fluorescence, HinP1I cleavage, uHTS. inhibition (reported as % activation of signal), % at 10 µM. actives 0.83% (n = 360,000); in the data active means inhibition above about 50%
Target sequence (P26358 504-1616 limits assumed): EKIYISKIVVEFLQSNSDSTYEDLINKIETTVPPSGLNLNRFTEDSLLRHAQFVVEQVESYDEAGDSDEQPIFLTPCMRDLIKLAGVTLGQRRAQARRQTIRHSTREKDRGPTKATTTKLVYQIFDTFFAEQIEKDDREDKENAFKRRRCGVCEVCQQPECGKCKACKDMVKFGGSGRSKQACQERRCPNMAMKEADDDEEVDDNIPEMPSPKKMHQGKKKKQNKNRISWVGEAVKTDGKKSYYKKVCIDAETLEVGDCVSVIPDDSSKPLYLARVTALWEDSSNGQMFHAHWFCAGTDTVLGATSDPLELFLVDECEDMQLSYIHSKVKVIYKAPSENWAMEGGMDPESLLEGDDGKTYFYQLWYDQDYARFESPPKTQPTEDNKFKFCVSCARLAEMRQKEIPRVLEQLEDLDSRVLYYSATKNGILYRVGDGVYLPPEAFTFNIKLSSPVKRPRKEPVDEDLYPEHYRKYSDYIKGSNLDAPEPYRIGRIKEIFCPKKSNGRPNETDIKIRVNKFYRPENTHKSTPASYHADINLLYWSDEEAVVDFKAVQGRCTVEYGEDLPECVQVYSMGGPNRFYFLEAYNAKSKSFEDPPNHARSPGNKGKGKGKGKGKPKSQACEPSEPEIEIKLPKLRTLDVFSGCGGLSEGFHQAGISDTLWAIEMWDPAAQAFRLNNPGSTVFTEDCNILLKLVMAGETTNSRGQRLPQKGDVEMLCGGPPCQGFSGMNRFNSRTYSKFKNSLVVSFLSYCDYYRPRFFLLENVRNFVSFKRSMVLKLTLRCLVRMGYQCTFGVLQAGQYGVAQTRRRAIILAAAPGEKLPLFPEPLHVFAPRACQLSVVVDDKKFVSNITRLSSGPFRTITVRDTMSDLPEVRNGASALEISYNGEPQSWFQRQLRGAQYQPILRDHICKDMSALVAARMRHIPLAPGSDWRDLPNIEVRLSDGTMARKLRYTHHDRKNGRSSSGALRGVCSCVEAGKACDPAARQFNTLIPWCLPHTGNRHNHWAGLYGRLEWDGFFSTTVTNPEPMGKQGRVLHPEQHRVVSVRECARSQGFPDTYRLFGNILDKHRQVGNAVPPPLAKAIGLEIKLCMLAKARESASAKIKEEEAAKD
STEP block: STEP phosphatase inhibitors, primary screen, biochemical, fluorescence intensity, uHTS | inhibition, % at 20 µM | actives 0.25% (n = 360,000) | recombinant STEP, OMFP fluorogenic substrate | Tyrosine-protein phosphatase non-receptor type 5 (Homo sapiens), P54829;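 active means inhibition at 20 µM, scaled per plate between control wells, above about 37%, limit read from the data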;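 further: 0% = DMSO with enzyme and substrate and 100% = substrate only without enzyme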
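medium = Bis-Tris buffer pH 6.0, 2.5 mM DTT, 0.005% Tween 20 | test system = STEP (striatal-enriched tyrosine phosphatase) enzyme, cell-free | measure = normalized % inhibition | compound dosing = 20 µM, 1% DMSO | also added = 25 µM OMFP | schedule = reaction 20 min, ambient temperature | measured by = fluorescence read at 480 nm ex / 540 nm em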
LMPTP block: LMPTP phosphatase inhibitors, primary screen, biochemical, fluorescence intensity, uHTS | Low molecular weight phosphotyrosine protein phosphatase (Homo sapiens), P24666 | recombinant LMPTP-A, OMFP fluorogenic substrate | inhibition, % at 20 µM | actives 0.22% (n = 360,000) | AID 651560, 2012;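 active means compounds that cut the enzyme signal by at least half of the control window in the single-dose screen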;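 further: plate controls were DMSO wells with enzyme plus substrate for no effect and substrate without enzyme for full effect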
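Assay system: LMPTP-A enzyme. Input: 0.625 nM LMPTP-A final. Probe or stimulus: 400 µM OMFP. Compound dosing: single 20 µM dose. Schedule: 50 min dark incubation at room temperature. Detection: fluorescence intensity of OMFP turnover product. Read-out: percent inhibition versus substrate-only and uninhibited controls. Benchmarks: no-enzyme low control, uninhibited high control.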
Scp-1 inhibitor: Scp-1 phosphatase inhibitors, primary screen, biochemical, colorimetric, uHTS | Carboxy-terminal domain RNA polymerase II polypeptide A small phosphatase 1 (Homo … | Recombinant Scp1, phosphopeptide, malachite green phosphate absorbance | inhibition, % at 20 µM | actives 0.88% (n = 340,000) | AID 493091, 2011;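 active means inhibition above about 50% at 20 µM, limit read from the data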;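 further: plate controls were DMSO wells with enzyme for no effect and wells lacking enzyme for full effect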
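Material: truncated SCP-1 phosphatase (76-261aa) / Buffer or medium: 50 mM Tris acetate pH 5.5, 0.005% Tween-20, 10 mM MgCl2 / Compound dosing: one concentration, 20 µM, with 1.0% DMSO / Incubation: 45 min room-temperature reaction, 5 min colour, 30 min stabiliser / Detection: colorimetric free-phosphate detection, absorbance 630 nm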
Beacon interf DR: spectral interference with molecular beacon fluorescence, dose response, artefact control for DNMT1 inhibitor project, biochemical, fluorescent molecular beacon | shares compounds with DNMT1 block | spectral interference counter-screen | IC50, µM | 200 tested, under 10 active; call rule not given here
DNMT1 confirm: DNMT1 methyltransferase inhibitor retest, confirmation, biochemical, molecular beacon, fluorescence, single concentration | actives 8% (n = 2,300) | DNMT1 molecular beacon HinP1I cleavage | inhibition, % at 10 µM | shares compounds with DNMT1 block;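 active means average inhibition of at least 30% in the single-concentration confirmation test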
Beacon interf: counter-screen for DNMT1 inhibitors: spectral interference; shares compounds with DNMT1 block; AID 602387; activation (fluorescence interference), % at 10 µM; DNMT1 molecular beacon spectral interference counterscreen, fluorescence 485/520; actives 1% (n = 2,300);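 active means activation of at least 30% at 10 µM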;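 further: DNMT1 catalytic domain with a HinP1I cleavage step and a FAM/dabcyl DNA beacon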
An asterisk follows results filed as active; nt = no result given.

SMILES | SUMO1-SIM PPI | DNMT1 block | STEP block | LMPTP block | Scp-1 inhibitor | DNMT1 confirm | Beacon interf | others
Cc1ccc(-c2nc3ncccc3o2)cc1NC(=O)Cc1ccc(Cl)cc1 | 1 | 76* | -4 | -1 | -12 | 3 | 4
COC(=O)c1c(NC(=O)CN2C(=O)NC3(CCC(C)CC3)C2=O)sc2c1CCC2 (stereo not drawn) | 0 | 6 | -1 | 3 | 20 | nt | nt
O=S(=O)(NCc1ccccc1)[C@@H]1CC2C=CC1C2 (stereo partly drawn) | 5 | 6 | 1 | -1 | -6 | nt | nt
COC(=O)c1ccc(CN2CCCC(CCC(=O)NCc3ccc(C)o3)C2)cc1 (stereo not drawn) | 2 | -1 | 2 | 0 | -8 | nt | nt
COC(=O)C1=C(CS(=O)(=O)c2ccccc2)NC(=O)NC1c1ccc(O)cc1 (stereo not drawn) | -1 | 1 | -2 | -1 | 4 | nt | nt
COc1ccc(S(=O)(=O)NCC(=O)O)cc1C(=O)NC1CCCCC1 | 0 | 6 | 1 | -1 | -5 | nt | nt
CC(C)C[C@@H]1NC(=O)[C@H](Cc2ccccc2)N(C)C(=O)[C@H](C)NC(=O)c2ccccc2NC(=O)[C@H](Cc2ccc(O)cc2)N(C)C1=O | 4 | 79* | 1 | 1 | 7 | 3 | 6
CN(C)/C=C/C(=O)c1ccc(Cl)c([N+](=O)[O-])c1 | -25 | 1 | 0 | 1 | -2 | nt | nt
COc1ccc(-n2nc(C(=O)Nc3ccc(OC)c(OC)c3)c3c4ccccc4n(C)c3c2=O)cc1 | -4 | 60* | 3 | 3 | -3 | 2 | 4
COc1ccc(C(CNC(=O)COc2ccccc2C#N)N2CCOCC2)cc1 (stereo not drawn) | -3 | 104* | -1 | 1 | -6 | 6 | 8
CCCNC(=O)c1ccc2c(=O)n3c(-c4ccc(C)cc4)csc3nc2c1 | -20 | 53* | 1 | -2 | 5 | 13 | -2
O=C(CSc1ncn[nH]1)NCc1ccccc1Cl | 7 | 0 | -2 | -1 | 2 | nt | nt
Nc1cccc(N2C(=O)c3cccc4c(N)ccc(c34)C2=O)c1 | -68 | 40 | -32 | -2 | -8 | nt | nt
Cc1ccc(CNC(=S)NC2CCCCC2)cc1 | -8 | 2 | 0 | 0 | 4 | nt | nt
c1ccc2c(c1)C1=NCCN1c1ccccc1-2 | 2 | 66* | 3 | 3 | nt | 48* | 0 | Beacon interf DR=>99
Cc1cc(=O)oc2cc(OCc3ccc(C(=O)OCC(=O)N(C)C4CCS(=O)(=O)C4)cc3)ccc12 (stereo not drawn) | 2 | 1 | -4 | 0 | -11 | nt | nt
COc1ccc2c3c([nH]c2c1)C(C)N(CCC(=O)NN)CC3 (stereo not drawn) | -3 | 64* | 8 | 0 | -6 | 4 | 4
CCNC(=O)N(C)c1c(CC)nc2ccc(C(=O)N3CCN(S(=O)(=O)CC)CC3)cn12 | -5 | 53* | -2 | -2 | nt | 7 | 4
CCCCN(C(=O)c1cccc(-n2cccc2)c1)c1c(N)n(Cc2ccccc2)c(=O)[nH]c1=O | 33 | 92* | 7 | 10 | nt | 7 | 0
NS(=O)(=O)c1ccc(N/C=C\C(=O)c2ccc3ccccc3c2)cc1 | 3 | 88* | 3 | 12 | -1 | 2 | 3
CCOc1cccc(C(=O)NC(=S)Nc2ccc(N3CCCC3)cc2)c1 | -7 | 72* | 11 | 5 | 7 | 1 | 2
COc1ccc(/C=N/NC(=O)c2nc(Cl)c(Cl)c(N)c2Cl)cc1COc1ccc(F)cc1F | 2 | 53* | 3 | 3 | 13 | 9 | 0
CC1Cc2c([nH]c3ccccc23)C2c3ccccc3CN12 (stereo not drawn) | -2 | 10 | -1 | -1 | -19 | nt | nt
Cc1ccc(C)c(-n2nnc3ccccc3c2=O)c1 | -3 | -1 | 0 | -1 | nt | nt | nt
CSc1nc(Sc2cccc(Cl)c2)c2ccccc2n1 | 2 | 87* | 2 | 1 | 3 | 7 | 4
SMILES | SUMO1-SIM PPI | DNMT1 block | STEP block | LMPTP block | Scp-1 inhibitor | DNMT1 confirm | Beacon interf | others
C=CCC[C@@H](Cc1ccc(F)cc1)C(=O)O[C@H](CNC(=O)[C@@H](CC=C)CC(=O)N[C@H](CO)Cc1ccccc1)c1ccccc1 | 0 | 83* | 3 | 0 | -6 | 0 | 3
O=C(COC(=O)CCCSc1nc2ccccc2[nH]1)Nc1ccc(Cl)cc1 | 10 | 0 | -4 | 0 | -3 | nt | nt
COc1ccc(CC(=O)Nc2ccc(-c3noc(-c4cccc(OC)c4)n3)cc2)cc1 | -4 | 61* | -7 | -1 | 11 | 1 | 1
COc1nc(-c2ccccc2)ncc1S(=O)(=O)c1ccccc1 | 1 | 3 | 0 | 0 | 0 | nt | nt
O=C(CN1C(=O)C2C3CC(C(Br)C3Br)C2C1=O)N1CCN(Cc2ccccc2)CC1 (stereo not drawn) | 1 | 1 | -2 | -1 | -10 | nt | nt
COCCOC(=O)c1[nH]c2c(c1C)C(=O)CC(c1ccc(N(C)C)cc1)C2 (stereo not drawn) | -3 | -13 | 4 | 4 | -7 | nt | nt
CN(CCC#N)C(=O)COC(=O)c1c2c(nc3ccccc13)/C(=C/c1ccco1)CC2 | 15 | 100* | 3 | 59* | 78* | 21 | 13
Fc1ccc(Nc2nc(-c3ccncc3)nc3ccccc23)cc1F | 19 | 56* | 14 | 13 | -13 | 7 | 1
Nc1ccc(S(=O)(=O)Nc2nccs2)cc1N=Nc1ccccc1[N+](=O)[O-] | 16 | 77* | -1 | 9 | 7 | 80* | -3 | Beacon interf DR=>99
NC(=O)c1nsc(C(=O)N(c2ccccc2)C(C(=O)NC2CCCC2)c2cccs2)c1N (stereo not drawn) | -3 | 54* | -3 | 10 | 2 | 6 | 0
O=C1C(=O)c2c(ccc3ccccc23)-c2ccccc21 | 61* | 108* | 16 | 43 | 101* | 28 | -10 | Beacon interf DR=>99
C=CCn1c(SCc2ccc3c(c2)OCO3)nc2scc(-c3ccco3)c2c1=O | 25 | 103* | 3 | 7 | -9 | 4 | 3
O=C(Nc1ccc(N2CCCC2)cc1)c1cccc(F)c1 | 0 | 65* | 4 | 10 | 3 | 2 | 4
C/C(=N\NC(=O)c1ccc2c(c1)OCO2)c1ccc(O)cc1 | -6 | 81* | -2 | -1 | -12 | 26 | 4
